Experiment [1] addresses Nitric oxide synthase, inducible (Homo sapiens, UniProt P35228). The experiment in a line: Inhibition of human iNOS expressed in baculovirus-infected insect sf9 cells assessed as conversion of [3H]-L-arginine to [3H]-L-citrulline preincubated for 15 mins with compound measured after 45 mins by scintillation counting.
A further experiment is filed under the species Homo sapiens. The experiment in a line: Selectivity ratio of IC50 for human eNOS to IC50 for human nNOS. In a few lines:
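Recombinant human nNOS and eNOS made in baculovirus-infected Sf9 cells. Buffer: 40 mM HEPES pH 7.4 with 2.4 mM CaCl2, 1 mM MgCl2, 1 mg/mL BSA, 1 mM EDTA, 1 mM DTT, 1 μM FMN/FAD, 10 μM BH4, 1 mM NADPH and 1.2 μM CaM. Compound preincubated 15 min at RT. Started with 24 μM L-arginine plus [3H]arginine. [3H]citrulline separated on DOWEX and counted; background from L-NMMA control; duplicates.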

Experiment [2] has as its target Sodium-dependent noradrenaline transporter (Homo sapiens, UniProt P23975). The experiment in a line: Displacement of [3H]nisoxetine from human NET expressed in CHO cells after 120 mins by scintillation counting. The format is cell-based. In a few lines: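 Membranes from hNET-transfected CHO cells (20 μg protein) incubated 120 min at 4 °C with 1 nM [3H]nisoxetine in 50 mM Tris-HCl pH 7.4, 120 mM NaCl, 5 mM KCl. Nonspecific binding defined with 1 μM desipramine. Filtered on PEI-soaked GF/B and counted.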

The target in another experiment is T1, Nitric oxide synthase 3 (Homo sapiens, UniProt P29474).
T1 sequence (P29474 whole entry): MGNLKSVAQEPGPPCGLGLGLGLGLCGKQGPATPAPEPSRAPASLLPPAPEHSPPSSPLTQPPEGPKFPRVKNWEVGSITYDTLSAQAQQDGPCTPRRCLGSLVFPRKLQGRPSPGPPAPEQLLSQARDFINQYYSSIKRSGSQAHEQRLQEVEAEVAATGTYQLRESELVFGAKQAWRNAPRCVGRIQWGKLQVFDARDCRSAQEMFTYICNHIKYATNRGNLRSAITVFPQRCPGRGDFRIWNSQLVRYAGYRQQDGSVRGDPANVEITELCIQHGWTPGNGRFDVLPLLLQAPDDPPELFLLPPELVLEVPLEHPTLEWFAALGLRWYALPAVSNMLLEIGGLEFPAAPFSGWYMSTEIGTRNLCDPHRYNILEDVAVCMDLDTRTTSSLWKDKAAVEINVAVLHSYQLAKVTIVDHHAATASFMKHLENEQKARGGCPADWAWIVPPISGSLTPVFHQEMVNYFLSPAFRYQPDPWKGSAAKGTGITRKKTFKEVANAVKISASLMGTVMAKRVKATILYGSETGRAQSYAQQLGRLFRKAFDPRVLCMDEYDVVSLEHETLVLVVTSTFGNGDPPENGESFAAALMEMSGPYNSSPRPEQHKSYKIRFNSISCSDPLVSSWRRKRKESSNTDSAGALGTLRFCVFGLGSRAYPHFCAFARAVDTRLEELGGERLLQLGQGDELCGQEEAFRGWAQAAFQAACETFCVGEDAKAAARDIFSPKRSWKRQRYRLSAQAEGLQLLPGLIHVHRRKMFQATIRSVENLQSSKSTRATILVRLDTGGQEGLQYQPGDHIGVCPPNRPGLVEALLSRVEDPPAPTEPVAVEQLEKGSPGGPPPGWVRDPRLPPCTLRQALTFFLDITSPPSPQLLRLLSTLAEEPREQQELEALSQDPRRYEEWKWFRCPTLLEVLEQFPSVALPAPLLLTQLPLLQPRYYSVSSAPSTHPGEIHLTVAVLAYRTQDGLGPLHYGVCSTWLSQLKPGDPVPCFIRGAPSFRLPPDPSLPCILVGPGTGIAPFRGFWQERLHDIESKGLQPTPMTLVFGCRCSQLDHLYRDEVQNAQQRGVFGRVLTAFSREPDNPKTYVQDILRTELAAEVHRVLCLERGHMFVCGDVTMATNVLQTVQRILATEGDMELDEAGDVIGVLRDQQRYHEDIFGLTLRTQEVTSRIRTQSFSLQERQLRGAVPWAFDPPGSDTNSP
The experiment in a line: Inhibition of human eNOS expressed in baculovirus-infected insect sf9 cells assessed as conversion of [3H]-L-arginine to [3H]-L-citrulline preincubated for 15 mins with compound measured after 45 mins by scintillation counting.

In another experiment the target is Nitric oxide synthase 1 (Homo sapiens, UniProt P29475). The experiment in a line: Inhibition of human nNOS expressed in baculovirus-infected insect sf9 cells assessed as conversion of [3H]-L-arginine to [3H]-L-citrulline preincubated for 15 mins with compound measured after 45 mins by scintillation counting.
Chain of Nitric oxide synthase 1 (P29475 whole entry): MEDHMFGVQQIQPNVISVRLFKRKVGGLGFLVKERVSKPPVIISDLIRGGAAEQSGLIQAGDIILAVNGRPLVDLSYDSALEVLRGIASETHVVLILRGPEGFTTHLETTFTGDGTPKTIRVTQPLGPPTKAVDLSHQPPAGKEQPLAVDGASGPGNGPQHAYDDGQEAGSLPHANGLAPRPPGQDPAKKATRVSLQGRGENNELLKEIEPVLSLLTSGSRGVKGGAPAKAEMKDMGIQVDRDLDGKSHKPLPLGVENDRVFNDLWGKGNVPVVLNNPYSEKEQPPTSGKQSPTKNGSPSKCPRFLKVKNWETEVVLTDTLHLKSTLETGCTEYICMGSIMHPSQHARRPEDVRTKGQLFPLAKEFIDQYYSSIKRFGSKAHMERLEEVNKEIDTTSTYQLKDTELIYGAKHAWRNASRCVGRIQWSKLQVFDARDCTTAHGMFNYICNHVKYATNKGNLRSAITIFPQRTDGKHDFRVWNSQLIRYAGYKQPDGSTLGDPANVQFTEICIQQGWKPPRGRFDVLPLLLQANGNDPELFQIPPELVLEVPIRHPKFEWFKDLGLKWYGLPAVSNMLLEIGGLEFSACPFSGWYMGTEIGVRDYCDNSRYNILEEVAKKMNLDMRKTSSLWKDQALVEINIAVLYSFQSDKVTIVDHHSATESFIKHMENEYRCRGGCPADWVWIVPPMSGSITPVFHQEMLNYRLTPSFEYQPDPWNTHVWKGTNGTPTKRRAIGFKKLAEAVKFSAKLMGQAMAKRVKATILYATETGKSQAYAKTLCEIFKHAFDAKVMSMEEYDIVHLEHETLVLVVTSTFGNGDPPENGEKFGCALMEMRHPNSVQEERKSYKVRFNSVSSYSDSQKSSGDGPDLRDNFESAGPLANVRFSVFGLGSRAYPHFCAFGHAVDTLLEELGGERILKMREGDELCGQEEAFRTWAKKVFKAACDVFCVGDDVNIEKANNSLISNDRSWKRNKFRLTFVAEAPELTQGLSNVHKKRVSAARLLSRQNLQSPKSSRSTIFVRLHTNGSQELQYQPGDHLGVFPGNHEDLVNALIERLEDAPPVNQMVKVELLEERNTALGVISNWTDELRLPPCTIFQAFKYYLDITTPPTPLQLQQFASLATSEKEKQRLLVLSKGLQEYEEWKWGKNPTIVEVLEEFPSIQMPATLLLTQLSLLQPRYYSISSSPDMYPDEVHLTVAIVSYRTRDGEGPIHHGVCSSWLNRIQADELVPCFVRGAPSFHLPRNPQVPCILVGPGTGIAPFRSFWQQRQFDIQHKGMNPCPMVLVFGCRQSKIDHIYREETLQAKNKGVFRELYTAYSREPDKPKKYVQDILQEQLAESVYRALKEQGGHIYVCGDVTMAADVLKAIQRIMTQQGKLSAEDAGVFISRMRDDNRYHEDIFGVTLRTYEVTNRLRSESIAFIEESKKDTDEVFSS
For another experiment, the target named is Cytochrome P450 3A4 (Homo sapiens, UniProt P08684). The experiment in a line: Inhibition of CYP3A4. It is filed as ADME.
A further experiment deals with Cytochrome P450 2D6 (Homo sapiens, UniProt P10635). The experiment in a line: Inhibition of CYP2D6. It is filed as ADME.
Chain of Cytochrome P450 2D6 (P10635 whole entry): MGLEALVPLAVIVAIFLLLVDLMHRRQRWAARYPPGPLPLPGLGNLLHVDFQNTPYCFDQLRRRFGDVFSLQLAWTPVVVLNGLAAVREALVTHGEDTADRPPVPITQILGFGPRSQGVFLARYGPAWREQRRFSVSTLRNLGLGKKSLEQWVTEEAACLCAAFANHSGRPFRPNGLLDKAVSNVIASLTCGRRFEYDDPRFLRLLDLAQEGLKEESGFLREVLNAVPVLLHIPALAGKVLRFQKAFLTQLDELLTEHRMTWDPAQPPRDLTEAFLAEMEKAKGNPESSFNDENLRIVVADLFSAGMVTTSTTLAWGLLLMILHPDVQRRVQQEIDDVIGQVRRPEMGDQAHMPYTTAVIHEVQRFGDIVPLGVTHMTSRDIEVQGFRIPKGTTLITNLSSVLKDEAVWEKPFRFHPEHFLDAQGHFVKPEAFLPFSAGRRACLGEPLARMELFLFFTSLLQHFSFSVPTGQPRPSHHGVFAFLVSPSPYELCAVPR
The target of the next experiment is Cytochrome P450 2C19 (Homo sapiens, UniProt P33261). The experiment in a line: Inhibition of CYP2C19. The format is ADME.
Chain of Cytochrome P450 2C19 (P33261 whole entry): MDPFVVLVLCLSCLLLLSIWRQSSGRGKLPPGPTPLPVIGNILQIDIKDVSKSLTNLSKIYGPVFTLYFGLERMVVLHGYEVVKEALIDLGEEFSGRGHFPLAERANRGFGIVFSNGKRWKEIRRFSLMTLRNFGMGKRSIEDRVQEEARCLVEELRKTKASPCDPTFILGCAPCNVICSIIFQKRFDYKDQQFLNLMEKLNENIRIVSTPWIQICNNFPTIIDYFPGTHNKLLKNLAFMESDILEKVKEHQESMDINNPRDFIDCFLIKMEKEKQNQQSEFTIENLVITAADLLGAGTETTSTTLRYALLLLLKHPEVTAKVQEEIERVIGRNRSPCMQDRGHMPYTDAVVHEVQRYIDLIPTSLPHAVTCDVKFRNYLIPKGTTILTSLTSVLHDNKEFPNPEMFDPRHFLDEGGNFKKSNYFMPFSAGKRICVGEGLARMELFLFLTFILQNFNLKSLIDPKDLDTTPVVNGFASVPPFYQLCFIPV
A further experiment addresses Cytochrome P450 2C9 (Homo sapiens, UniProt P11712). The experiment in a line: Inhibition of CYP2C9. The format is ADME. Particulars: read-out: IC50.
The target of a further experiment is T2, Cytochrome P450 1A2 (Homo sapiens, UniProt P05177).
T2 sequence (P05177 whole entry): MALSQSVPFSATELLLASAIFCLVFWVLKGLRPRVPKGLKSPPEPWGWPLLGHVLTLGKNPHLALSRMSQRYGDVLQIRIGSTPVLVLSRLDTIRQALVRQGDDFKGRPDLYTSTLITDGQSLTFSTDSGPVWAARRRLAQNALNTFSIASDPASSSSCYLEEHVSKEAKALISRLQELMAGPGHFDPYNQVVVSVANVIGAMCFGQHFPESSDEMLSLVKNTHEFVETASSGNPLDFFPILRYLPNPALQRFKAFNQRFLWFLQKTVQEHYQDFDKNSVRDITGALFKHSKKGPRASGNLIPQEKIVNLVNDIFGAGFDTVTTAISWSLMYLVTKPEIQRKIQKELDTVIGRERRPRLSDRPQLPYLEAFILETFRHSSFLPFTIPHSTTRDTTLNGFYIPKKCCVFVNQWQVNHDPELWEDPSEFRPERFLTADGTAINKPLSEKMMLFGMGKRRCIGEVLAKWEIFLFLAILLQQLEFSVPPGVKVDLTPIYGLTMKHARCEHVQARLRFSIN
The experiment in a line: Inhibition of CYP1A2. It is filed as ADME. Particulars: read-out: IC50.

Each structure is given as a SMILES string.

The results in this text go back to ChEMBL document CHEMBL2034871, “First-in-class, dual-action, 3,5-disubstituted indole derivatives having human nitric oxide synthase (nNOS) and norepinephrine reuptake inhibitory (NERI) activity for the treatment of neuropathic pain” (J Med Chem, 2012).

Chain of Nitric oxide synthase, inducible (P35228 whole entry): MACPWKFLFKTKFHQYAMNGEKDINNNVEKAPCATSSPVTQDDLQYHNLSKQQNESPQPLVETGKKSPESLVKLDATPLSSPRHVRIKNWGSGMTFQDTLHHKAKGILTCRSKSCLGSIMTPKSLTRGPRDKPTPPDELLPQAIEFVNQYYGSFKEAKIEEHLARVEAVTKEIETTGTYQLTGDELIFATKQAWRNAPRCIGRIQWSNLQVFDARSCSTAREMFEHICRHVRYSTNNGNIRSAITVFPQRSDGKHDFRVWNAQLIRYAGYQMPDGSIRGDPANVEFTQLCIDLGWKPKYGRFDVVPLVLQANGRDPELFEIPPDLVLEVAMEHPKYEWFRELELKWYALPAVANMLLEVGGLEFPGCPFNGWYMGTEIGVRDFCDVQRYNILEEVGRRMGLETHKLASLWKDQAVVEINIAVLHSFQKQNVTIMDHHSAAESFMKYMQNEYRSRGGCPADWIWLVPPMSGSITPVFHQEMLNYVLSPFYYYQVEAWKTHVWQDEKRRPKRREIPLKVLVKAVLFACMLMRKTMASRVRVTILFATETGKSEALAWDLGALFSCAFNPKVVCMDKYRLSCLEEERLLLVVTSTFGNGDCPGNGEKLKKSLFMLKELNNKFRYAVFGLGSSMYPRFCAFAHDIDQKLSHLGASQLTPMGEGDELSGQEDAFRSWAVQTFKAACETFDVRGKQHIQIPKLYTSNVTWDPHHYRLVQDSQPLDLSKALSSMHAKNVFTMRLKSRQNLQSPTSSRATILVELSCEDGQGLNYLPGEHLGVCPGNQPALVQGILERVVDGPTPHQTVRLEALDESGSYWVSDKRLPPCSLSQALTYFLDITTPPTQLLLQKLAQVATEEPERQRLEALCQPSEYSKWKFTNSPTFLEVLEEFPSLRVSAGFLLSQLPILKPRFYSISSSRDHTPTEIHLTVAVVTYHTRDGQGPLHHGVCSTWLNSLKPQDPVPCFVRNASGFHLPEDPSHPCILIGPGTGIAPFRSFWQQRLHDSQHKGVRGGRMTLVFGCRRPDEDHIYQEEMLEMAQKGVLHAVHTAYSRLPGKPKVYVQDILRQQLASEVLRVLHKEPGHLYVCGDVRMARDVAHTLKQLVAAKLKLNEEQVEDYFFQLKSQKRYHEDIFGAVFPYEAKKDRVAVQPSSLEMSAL
Chain of Sodium-dependent noradrenaline transporter (P23975 whole entry): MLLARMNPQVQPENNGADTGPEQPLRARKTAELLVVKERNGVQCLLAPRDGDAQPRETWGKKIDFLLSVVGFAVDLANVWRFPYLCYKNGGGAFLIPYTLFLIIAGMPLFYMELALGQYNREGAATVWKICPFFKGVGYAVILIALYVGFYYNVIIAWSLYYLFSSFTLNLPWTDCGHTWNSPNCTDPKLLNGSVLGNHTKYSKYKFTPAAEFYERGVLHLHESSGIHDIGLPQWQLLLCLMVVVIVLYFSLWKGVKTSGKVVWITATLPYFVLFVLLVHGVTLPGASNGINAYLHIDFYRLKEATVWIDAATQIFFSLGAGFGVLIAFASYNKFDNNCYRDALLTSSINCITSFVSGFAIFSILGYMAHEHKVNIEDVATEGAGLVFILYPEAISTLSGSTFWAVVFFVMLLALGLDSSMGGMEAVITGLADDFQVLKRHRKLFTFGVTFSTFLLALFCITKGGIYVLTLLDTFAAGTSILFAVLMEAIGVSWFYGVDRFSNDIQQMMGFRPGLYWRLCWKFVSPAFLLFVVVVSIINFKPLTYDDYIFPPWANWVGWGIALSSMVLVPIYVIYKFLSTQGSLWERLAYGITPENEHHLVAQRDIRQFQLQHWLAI
Chain of Cytochrome P450 2C9 (P11712 whole entry): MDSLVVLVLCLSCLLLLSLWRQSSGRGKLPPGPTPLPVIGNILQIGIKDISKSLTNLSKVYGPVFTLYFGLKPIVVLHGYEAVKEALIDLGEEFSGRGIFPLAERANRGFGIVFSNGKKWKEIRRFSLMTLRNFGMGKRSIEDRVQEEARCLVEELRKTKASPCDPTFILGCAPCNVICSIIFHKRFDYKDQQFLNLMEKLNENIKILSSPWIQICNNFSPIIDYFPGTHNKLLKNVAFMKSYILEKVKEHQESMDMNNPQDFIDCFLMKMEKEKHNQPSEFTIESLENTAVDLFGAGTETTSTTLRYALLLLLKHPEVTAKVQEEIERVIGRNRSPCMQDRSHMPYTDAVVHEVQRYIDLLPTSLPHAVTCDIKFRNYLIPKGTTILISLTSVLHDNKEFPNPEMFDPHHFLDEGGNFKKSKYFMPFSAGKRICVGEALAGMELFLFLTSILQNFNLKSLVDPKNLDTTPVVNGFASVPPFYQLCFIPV

Turning to `CN[C@H]1CC[C@H](c2c[nH]c3ccc(NC(=N)c4cccs4)cc32)CC1`, the IC50 in [1] was found to be […].
For the compound `CCN[C@H]1CC[C@H](c2c[nH]c3ccc(NC(=N)c4cccs4)cc32)CC1`, the IC50 in experiment [1] came out at 155 µM.
In the case of `CNC1CC=C(c2c[nH]c3ccc(/N=C(\N)c4cccs4)cc23)CC1` (racemic), in the experiment listed under Homo sapiens, the Ratio IC50 amounted to 19.
On to `CN(C)C1CC=C(c2c[nH]c3ccc(/N=C(\N)c4cccs4)cc23)CC1` (single isomer, unassigned; (-)), for which the Ratio IC50 in the experiment listed under Homo sapiens turned out to be 54.
Regarding `CCN[C@H]1CCC[C@H](c2c[nH]c3ccc(NC(=N)c4cccs4)cc23)C1` (racemic), the IC50 in experiment [2] amounted to 760 nM; in [1], 54.2 µM.
For `CCN[C@H]1CCC[C@@H](c2c[nH]c3ccc(NC(=N)c4cccs4)cc23)C1` (racemic) the same measures were 1700 nM and 19.2 µM.
Regarding `CN(C)[C@H]1CC[C@@H](c2c[nH]c3ccc(NC(=N)c4cccs4)cc32)CC1`, the concentration for half-maximal inhibition (IC50) in experiment [2] stood at 160 nM; on Nitric oxide synthase 3 it was 17.5 µM; in experiment [1], 26.5 µM; at Nitric oxide synthase 1, 350 nM. In addition, the Ratio IC50 in the experiment listed under Homo sapiens amounted to 51.
As to `CCNC1CC=C(c2c[nH]c3ccc(NC(=N)c4cccs4)cc23)CC1` (racemic), the Ratio IC50 in the experiment listed under Homo sapiens was 28.
As for `CN(C)[C@H]1CC[C@H](c2c[nH]c3ccc(NC(=N)c4cccs4)cc32)CC1`, the IC50 was determined as 2200 nM in experiment [2], 284 µM on Nitric oxide synthase 3, 149 µM in experiment [1] and 4520 nM on Nitric oxide synthase 1. The Ratio IC50 in the experiment listed under Homo sapiens came out at 63.
For the compound `CN(C)C1CC=C(c2c[nH]c3ccc(NC(=N)c4cccs4)cc23)CC1` (single isomer, unassigned; (-)), at Nitric oxide synthase 1, the concentration for half-maximal inhibition (IC50) amounted to 860 nM.
For the compound `CN(C)C1CC=C(c2c[nH]c3ccc(NC(=N)c4cccs4)cc23)CC1` (racemic), the 50% inhibitory concentration (IC50) in [1] turned out to be 24 µM.
Consider `CN(C)C1CC=C(c2c[nH]c3ccc(NC(=N)c4cccs4)cc23)CC1` (single isomer, unassigned; (+)), for which the IC50 at Nitric oxide synthase 1 was found to be 840 nM.
Regarding `CN[C@H]1CCC[C@H](c2c[nH]c3ccc(NC(=N)c4cccs4)cc23)C1` (racemic), the IC50 in experiment [2] was 880 nM; on Nitric oxide synthase 3, 7.76 µM; in experiment [1], 14.5 µM.
For the compound `CNC1CCCC(c2c[nH]c3ccc(NC(=N)c4cccs4)cc23)C1` (single isomer, unassigned; (-)), the half-maximal inhibitory concentration (IC50) in experiment [1] was 70 µM.
For the compound `CN(C)C1CC=C(c2c[nH]c3ccc(/N=C(\N)c4cccs4)cc23)CC1` (single isomer, unassigned; (+)), the Ratio IC50 in the experiment listed under Homo sapiens was found to be 114.
Regarding `CN[C@H]1CC[C@@H](c2c[nH]c3ccc(NC(=N)c4cccs4)cc32)CC1`, the concentration for half-maximal inhibition (IC50) against Cytochrome P450 3A4 was determined as 57.3 µM; in [1] it was […].
For `CCN[C@H]1CC[C@@H](c2c[nH]c3ccc(NC(=N)c4cccs4)cc32)CC1`, the 50% inhibitory concentration (IC50) was 927 nM at Cytochrome P450 2D6; 493 µM in experiment [1]; 23.4 µM against Cytochrome P450 2C19; 21.5 µM on Cytochrome P450 2C9; over 100 µM on Cytochrome P450 1A2.
Consider `CN(C)C1CC=C(c2c[nH]c3ccc(/N=C(\N)c4cccs4)cc23)CC1` (racemic), for which, in the experiment listed under Homo sapiens, the Ratio IC50 came out at 17.
As to `CN[C@H]1CCC[C@@H](c2c[nH]c3ccc(NC(=N)c4cccs4)cc23)C1` (racemic), the values for the IC50 (in experiment [2]; on Nitric oxide synthase 3; in [1]) were 2400 nM, 77.6 µM and 54.1 µM, respectively.
